Measured values taken from ChEMBL document CHEMBL4689842, “EUbOPEN Chemogenomics Library wave 1” (2021).
Several values for one entry are separate records, joined by “and”; a condition that tells them apart may be missing. Identical values can stand only once.

System: Fibroblast
Experiment: Multiplex assay against human fibroblast
Format: toxicity, cell-based
Method in brief: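 Imaging took place on a CQ1 microscope at 37°C and 5% CO2 once compound had been added to live cells stained at seeding with Hoechst33342, BioTracker Green Microtubule Cytoskeleton Dye, MitoTracker Red and Annexin V Alexa Fluor 680. CellPathfinder machine-learning gating classed cells as Hoechst high-intensity objects or normal cells, classed normal cells as having healthy, pyknosed or fragmented nuclei, and classed pyknosed cells as mitotic or apoptotic. Tubulin, mitochondrial-mass and membrane-permeability phenotypes are per cents of the healthy-nucleus cells.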

[1] = 12 h, 1 µM, compound concentration 1 uM, replicate 1
[2] = 12 h, 1 µM, compound concentration 1 uM, replicate 2
[3] = 12 h, 10 µM, compound concentration 10 uM, replicate 1
[4] = 12 h, 10 µM, compound concentration 10 uM, replicate 2
[5] = 24 h, 1 µM, compound concentration 1 uM, replicate 1
[6] = 24 h, 1 µM, compound concentration 1 uM, replicate 2
[7] = 24 h, 10 µM, compound concentration 10 uM, replicate 1
[8] = 24 h, 10 µM, compound concentration 10 uM, replicate 2
[9] = 48 h, 1 µM, compound concentration 1 uM, replicate 1
[10] = 48 h, 1 µM, compound concentration 1 uM, replicate 2
[11] = 48 h, 10 µM, compound concentration 10 uM, replicate 1
[12] = 48 h, 10 µM, compound concentration 10 uM, replicate 2

With `CNCc1ccc(-c2cc(-c3nc(-c4ccc(S(=O)(=O)C(C)C)cc4)cnc3N)on2)cc1` [BERZOSERTIB] the “Population Apoptotic (%)” value [1] was 45% and 78%, the “Population Fragmented Nuclei (%)” value [1] was 22% and 31% and the “Population Hoechst High Intensity Objects (%)” value [1] was 63% and 99%. The “Population Membrane Permeable-Phenotype (%)” value [1] was 1%, the “Population Mitochondria Different-Phenotype (%)” value [1] was 0% and the “Population Mitotic Cells (%)” value [1] was 54% and 21%. The “Population Pyknosed Nuclei (%)” value [1] was 54% and 63%, the “Population Apoptotic (%)” value [2] was 47% and 100% and the “Population Fragmented Nuclei (%)” value [2] was 47% and 96%. For the same compound, the “Population Hoechst High Intensity Objects (%)” value [2] was 68% and 95%, the “Population Membrane Permeable-Phenotype (%)” value [2] was 14% and 0% and the “Population Mitochondria Different-Phenotype (%)” value [2] was 4%. The “Population Tubulin-Different-Phenotype (%)” value [2] was 0%, the “Population Apoptotic (%)” value [3] was 51% and 76% and the “Population Fragmented Nuclei (%)” value [3] was 24% and 41%. The “Population Healthy Nuclei (%)” value [3] was 21%, the “Population Hoechst High Intensity Objects (%)” value [3] was 64% and 99% and the “Population Membrane Permeable-Phenotype (%)” value [3] was 5%. For the same compound, the “Population Mitochondria Different-Phenotype (%)” value [3] was 1%, the “Population Mitotic Cells (%)” value [3] was 48% and 23% and the “Population Pyknosed Nuclei (%)” value [3] was 54%. For the same compound, the “Population Tubulin-Different-Phenotype (%)” value [3] was 8%, the “Total Cell Count” value [3] was 976 and 2548 and the “Population Apoptotic (%)” value [4] was 48% and 100%. For the same compound, the “Population Fragmented Nuclei (%)” value [4] was 54% and 93%, the “Population Hoechst High Intensity Objects (%)” value [4] was 69% and 96% and the “Population Membrane Permeable-Phenotype (%)” value [4] was 12% and 0%. The “Population Mitochondria Different-Phenotype (%)” value [4] was 6% and 0%, the “Population Tubulin-Different-Phenotype (%)” value [4] was 3% and 0% and the “Population Fragmented Nuclei (%)” value [5] was 66% and 26%. For the same compound, the “Population Hoechst High Intensity Objects (%)” value [5] was 99% and 67%, the “Population Membrane Permeable-Phenotype (%)” value [5] was 0% and 1% and the “Population Mitochondria Different-Phenotype (%)” value [5] was 0%. The “Population Mitotic Cells (%)” value [5] was 100% and 57%, the “Population Pyknosed Nuclei (%)” value [5] was 33% and 40% and the “Population Tubulin-Different-Phenotype (%)” value [5] was 0%. The “Population Apoptotic (%)” value [6] was 37% and 100%, the “Population Fragmented Nuclei (%)” value [6] was 53% and 94% and the “Population Hoechst High Intensity Objects (%)” value [6] was 69% and 96%. For the same compound, the “Population Membrane Permeable-Phenotype (%)” value [6] was 25%, the “Population Mitochondria Different-Phenotype (%)” value [6] was 12% and the “Population Fragmented Nuclei (%)” value [7] was 0% and 19%. For the same compound, the “Population Hoechst High Intensity Objects (%)” value [7] was 100% and 68%, the “Population Membrane Permeable-Phenotype (%)” value [7] was 0% and 8% and the “Population Mitochondria Different-Phenotype (%)” value [7] was 0%. For the same compound, the “Population Tubulin-Different-Phenotype (%)” value [7] was 0%, the “Population Apoptotic (%)” value [8] was 54% and the “Population Fragmented Nuclei (%)” value [8] was 93% and 42%. The “Population Hoechst High Intensity Objects (%)” value [8] was 97% and 74%, the “Population Mitochondria Different-Phenotype (%)” value [8] was 7% and the “Population Mitotic Cells (%)” value [8] was 45%. For the same compound, the “Population Pyknosed Nuclei (%)” value [8] was 33% and the “Population Tubulin-Different-Phenotype (%)” value [8] was 11%.
In the case of `CC(C)NCC(O)COc1ccc(CCOCC2CC2)cc1.Cl` (stereo unspecified) [BETAXOLOL HYDROCHLORIDE], the “Population Apoptotic (%)” value [1] is reported as 41%, the “Population Fragmented Nuclei (%)” value [1] is reported as 22% and the “Population Healthy Nuclei (%)” value [1] is reported as 47%. The “Population Hoechst High Intensity Objects (%)” value [1] was 4%, the “Population Membrane Permeable-Phenotype (%)” value [1] was 23% and the “Population Mitochondria Different-Phenotype (%)” value [1] was 2%. For the same compound, the “Population Mitotic Cells (%)” value [1] was 58%, the “Population Normal (%)” value [1] was 95% and the “Population Pyknosed Nuclei (%)” value [1] was 30%. The “Population Tubulin-Different-Phenotype (%)” value [1] was 39%, the “Total Cell Count” value [1] was 84 and the “Population Apoptotic (%)” value [2] was 100%. For the same compound, the “Population Fragmented Nuclei (%)” value [2] was 2%, the “Population Healthy Nuclei (%)” value [2] was 95% and the “Population Hoechst High Intensity Objects (%)” value [2] was 16%. For the same compound, the “Population Membrane Permeable-Phenotype (%)” value [2] was 6%, the “Population Mitotic Cells (%)” value [2] was 0% and the “Population Normal (%)” value [2] was 83%. For the same compound, the “Population Pyknosed Nuclei (%)” value [2] was 2%, the “Population Tubulin-Different-Phenotype (%)” value [2] was 9% and the “Total Cell Count” value [2] was 55. For the same compound, the “Population Apoptotic (%)” value [3] was 67%, the “Population Fragmented Nuclei (%)” value [3] was 17% and the “Population Healthy Nuclei (%)” value [3] was 55%. For the same compound, the “Population Hoechst High Intensity Objects (%)” value [3] was 16%, the “Population Membrane Permeable-Phenotype (%)” value [3] was 10% and the “Population Mitochondria Different-Phenotype (%)” value [3] was 17%. For the same compound, the “Population Mitotic Cells (%)” value [3] was 32%, the “Population Normal (%)” value [3] was 83% and the “Population Pyknosed Nuclei (%)” value [3] was 26%. The “Population Tubulin-Different-Phenotype (%)” value [3] was 58%, the “Total Cell Count” value [3] was 125 and the “Population Apoptotic (%)” value [4] was 23%. The “Population Fragmented Nuclei (%)” value [4] was 9%, the “Population Healthy Nuclei (%)” value [4] was 77% and the “Population Hoechst High Intensity Objects (%)” value [4] was 7%. For the same compound, the “Population Membrane Permeable-Phenotype (%)” value [4] was 5%, the “Population Mitochondria Different-Phenotype (%)” value [4] was 72% and the “Population Mitotic Cells (%)” value [4] was 76%. For the same compound, the “Population Normal (%)” value [4] was 92%, the “Population Pyknosed Nuclei (%)” value [4] was 13% and the “Population Tubulin-Different-Phenotype (%)” value [4] was 49%. For the same compound, the “Total Cell Count” value [4] was 107, the “Population Apoptotic (%)” value [5] was 30% and the “Population Fragmented Nuclei (%)” value [5] was 20%. The “Population Healthy Nuclei (%)” value [5] was 55%, the “Population Hoechst High Intensity Objects (%)” value [5] was 9% and the “Population Membrane Permeable-Phenotype (%)” value [5] was 30%. The “Population Mitochondria Different-Phenotype (%)” value [5] was 4%, the “Population Mitotic Cells (%)” value [5] was 70% and the “Population Normal (%)” value [5] was 90%. For the same compound, the “Population Pyknosed Nuclei (%)” value [5] was 24%, the “Population Tubulin-Different-Phenotype (%)” value [5] was 34% and the “Total Cell Count” value [5] was 92. For the same compound, the “Population Apoptotic (%)” value [6] was 33%, the “Population Fragmented Nuclei (%)” value [6] was 3% and the “Population Healthy Nuclei (%)” value [6] was 85%. The “Population Hoechst High Intensity Objects (%)” value [6] was 5%, the “Population Membrane Permeable-Phenotype (%)” value [6] was 4% and the “Population Mitochondria Different-Phenotype (%)” value [6] was 6%. The “Population Mitotic Cells (%)” value [6] was 66%, the “Population Normal (%)” value [6] was 94% and the “Population Pyknosed Nuclei (%)” value [6] was 10%. The “Population Tubulin-Different-Phenotype (%)” value [6] was 2%, the “Total Cell Count” value [6] was 59 and the “Population Apoptotic (%)” value [7] was 74%. For the same compound, the “Population Fragmented Nuclei (%)” value [7] was 25%, the “Population Healthy Nuclei (%)” value [7] was 50% and the “Population Hoechst High Intensity Objects (%)” value [7] was 15%. For the same compound, the “Population Membrane Permeable-Phenotype (%)” value [7] was 19%, the “Population Mitochondria Different-Phenotype (%)” value [7] was 21% and the “Population Mitotic Cells (%)” value [7] was 25%. For the same compound, the “Population Normal (%)” value [7] was 84%, the “Population Pyknosed Nuclei (%)” value [7] was 23% and the “Population Tubulin-Different-Phenotype (%)” value [7] was 64%. The “Total Cell Count” value [7] was 133, the “Population Apoptotic (%)” value [8] was 40% and the “Population Fragmented Nuclei (%)” value [8] was 7%. The “Population Healthy Nuclei (%)” value [8] was 78%, the “Population Hoechst High Intensity Objects (%)” value [8] was 5% and the “Population Membrane Permeable-Phenotype (%)” value [8] was 5%. For the same compound, the “Population Mitochondria Different-Phenotype (%)” value [8] was 78%, the “Population Mitotic Cells (%)” value [8] was 60% and the “Population Normal (%)” value [8] was 94%. For the same compound, the “Population Pyknosed Nuclei (%)” value [8] was 15%, the “Population Tubulin-Different-Phenotype (%)” value [8] was 46% and the “Total Cell Count” value [8] was 106. The “Population Apoptotic (%)” value [9] was 76%, the “Population Fragmented Nuclei (%)” value [9] was 33% and the “Population Healthy Nuclei (%)” value [9] was 50%. For the same compound, the “Population Hoechst High Intensity Objects (%)” value [9] was 12%, the “Population Membrane Permeable-Phenotype (%)” value [9] was 30% and the “Population Mitochondria Different-Phenotype (%)” value [9] was 4%. For the same compound, the “Population Mitotic Cells (%)” value [9] was 23%, the “Population Normal (%)” value [9] was 87% and the “Population Pyknosed Nuclei (%)” value [9] was 15%. The “Population Tubulin-Different-Phenotype (%)” value [9] was 45%, the “Total Cell Count” value [9] was 95 and the “Population Apoptotic (%)” value [10] was 83%. For the same compound, the “Population Fragmented Nuclei (%)” value [10] was 27%, the “Population Healthy Nuclei (%)” value [10] was 67% and the “Population Membrane Permeable-Phenotype (%)” value [10] was 13%. The “Population Mitochondria Different-Phenotype (%)” value [10] was 1%, the “Population Mitotic Cells (%)” value [10] was 16% and the “Population Pyknosed Nuclei (%)” value [10] was 4%. For the same compound, the “Population Tubulin-Different-Phenotype (%)” value [10] was 35%, the “Total Cell Count” value [10] was 157 and the “Population Apoptotic (%)” value [11] was 76%. The “Population Fragmented Nuclei (%)” value [11] was 41%, the “Population Healthy Nuclei (%)” value [11] was 50% and the “Population Hoechst High Intensity Objects (%)” value [11] was 24%. For the same compound, the “Population Membrane Permeable-Phenotype (%)” value [11] was 22%, the “Population Mitochondria Different-Phenotype (%)” value [11] was 4% and the “Population Mitotic Cells (%)” value [11] was 23%. For the same compound, the “Population Normal (%)” value [11] was 75%, the “Population Pyknosed Nuclei (%)” value [11] was 8% and the “Population Tubulin-Different-Phenotype (%)” value [11] was 55%. The “Total Cell Count” value [11] was 196, the “Population Apoptotic (%)” value [12] was 100% and the “Population Fragmented Nuclei (%)” value [12] was 48%. For the same compound, the “Population Hoechst High Intensity Objects (%)” value [12] was 20%, the “Population Membrane Permeable-Phenotype (%)” value [12] was 15% and the “Population Mitochondria Different-Phenotype (%)” value [12] was 2%. For the same compound, the “Population Mitotic Cells (%)” value [12] was 0%, the “Population Normal (%)” value [12] was 79% and the “Population Pyknosed Nuclei (%)” value [12] was 0%. For the same compound, the “Population Tubulin-Different-Phenotype (%)” value [12] was 66% and the “Total Cell Count” value [12] was 278.
